Source: ChEMBL document CHEMBL1145336, “1-aryl-3-(4-pyridine-2-ylpiperazin-1-yl)propan-1-one oximes as potent dopamine D4 receptor agonists for the treatment of erectile dysfunction” (J Med Chem, 2006)
pEC50, pIC50, pKi: −log10 of the molar value. The source made the active and inactive calls. The calls are words filed in the database; no cut-off is given here.

Legend:
D(2) dopamine receptor [1] = target: T1, D(2) dopamine receptor (Homo sapiens, UniProt P14416); assay: Agonist activity at human recombinant D2 receptor expressed in HEK293 cells by FLIPR assay; format: functional, cell-based
Outline: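 Calcium flux (FLIPR) in HEK-293 cells coexpressing recombinant human D2L with chimeric Gqo5. Efficacy is the maximal response relative to 10 µM dopamine (100%). EC50 is the concentration giving half-maximal stimulation. Values are means (SEM, n ≥ 3).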

D(2) dopamine receptor [2] = target: T1, D(2) dopamine receptor; assay: Displacement of [125I]PIPAT from human recombinant D2L receptor expressed in HEK293 cells
D(2) dopamine receptor [3] = target: T1, D(2) dopamine receptor; assay: Antagonist activity at human recombinant D2 receptor expressed in HEK293 cells by FLIPR assay; format: functional, cell-based
D(4) dopamine receptor [4] = target: T2, D(4) dopamine receptor (Homo sapiens, UniProt P21917); assay: Activity at human recombinant D4.4 receptor expressed in HEK293 cells by FLIPR assay; format: functional, cell-based
T2 sequence (P21917 whole entry): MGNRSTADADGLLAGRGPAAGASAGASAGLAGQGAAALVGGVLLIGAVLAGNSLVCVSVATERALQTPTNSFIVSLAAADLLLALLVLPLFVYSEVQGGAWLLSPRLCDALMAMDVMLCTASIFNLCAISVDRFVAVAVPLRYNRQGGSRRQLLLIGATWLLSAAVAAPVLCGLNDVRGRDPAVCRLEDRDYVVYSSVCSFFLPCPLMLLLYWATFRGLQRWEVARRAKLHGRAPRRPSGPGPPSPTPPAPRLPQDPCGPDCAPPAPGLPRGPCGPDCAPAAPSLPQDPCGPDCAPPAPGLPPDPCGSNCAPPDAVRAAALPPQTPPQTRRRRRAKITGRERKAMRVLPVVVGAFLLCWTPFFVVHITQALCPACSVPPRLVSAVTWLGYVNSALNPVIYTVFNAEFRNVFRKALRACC

D(4) dopamine receptor [5] = target: T2, D(4) dopamine receptor; assay: Displacement of [3H]A-369508 from human recombinant D4.4 receptor expressed in HEK293 cell membrane; format: cell membranes
Outline: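 Competition binding against the D4-selective agonist radioligand [3H]-A-369508, using membranes from HEK-293 cells engineered to express human D4.4. Mean values (SEM, n ≥ 4).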

Rattus norvegicus [6] = assay: Activity against penile erection in Wistar rat at 0.1 umol/kg, sc; format: functional
Outline: (§1)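 Male Wistar rats, dosed subcutaneously, were weighed and adapted to a red-lit testing room for 60 min; experiments ran between 9:00 a.m. and 3:00 p.m. Erections were counted by direct observation for 60 min after dosing. The share of animals with one or more erections was reported as incidence (percent), n = 8-30 rats.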

Rattus norvegicus [7] = assay: Inhibition of (E)-1-(4-chlorophenyl)-3-(4-pyridin-2-ylpiperazin-1-yl)propan-1-one O-methyloxime-induced erectogenic effect in Wistar rat at 10 umol/kg, ip; format: functional, organism-based
[8] = Bioavailability in dog at 1 mg/kg, po; format: ADME, organism-based, Canis lupus familiaris; conditions: in vivo
Outline: (§2)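 Pharmacokinetics in rat and dog after a 1 mg/kg dose given subcutaneously or orally. Oral bioavailability (F, %), volume of distribution (Vβ, L/kg) and half-life (T1/2, h) were determined.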

[9] = Bioavailability in rat at 1 mg/kg, po; format: ADME, organism-based; conditions: in vivo; outline: as §2
[10] = Bioavailability in rat at 1 mg/kg, sc; format: ADME, organism-based; conditions: in vivo; outline: as §2
[11] = Half life in rat at 1 mg/kg, sc; format: ADME, organism-based; design: dose 1 mg/kg, route subcutaneous; conditions: in vivo; outline: as §2
Rattus norvegicus [12] = assay: Activity against penile erection in Wistar rat at 0.3 umol/kg, sc; format: functional; outline: as §1
Canis familiaris [13] = assay: Volume of distribution in dog at 1 mg/kg, sc; format: ADME, organism-based, Canis lupus familiaris; design: dose 1 mg/kg, route subcutaneous; conditions: in vivo; outline: as §2
Rattus norvegicus [14] = assay: Volume of distribution in rat at 1 mg/kg, sc; format: ADME, organism-based; design: dose 1 mg/kg, route subcutaneous; conditions: in vivo; outline: as §2
[15] = target: D(4) dopamine receptor (Homo sapiens) (UniProt P21917); assay: Agonist activity at human recombinant D4.4 receptor expressed in HEK293 cells by FLIPR assay relative to dopamine
Rattus norvegicus [16] = assay: Inhibition of (E)-1-(4-chlorophenyl)-3-(4-pyridin-2-ylpiperazin-1-yl)propan-1-one O-methyloxime-induced erectogenic effect in Wistar rat at 1 umol/kg, ip; format: functional, organism-based
Mustela putorius furo = assay: Emetic activity in ferret at 0.03 to 3 umol/kg, sc; format: functional, organism-based
Canis familiaris [17] = species on record: Canis familiaris; assay: Prolongation of canine cardiac Purkinje fiber repolarization; format: functional, Canis lupus familiaris
Mus musculus [18] = assay: Lowering of hypothermia in mouse at 10 umol/kg by Irvin test; format: functional, organism-based
Mus musculus [19] = assay: Lowering of piloerection in mouse at 10 umol/kg by Irvin test; format: functional, organism-based
Rattus norvegicus [20] = assay: Activity against penile erection in Wistar rat at 0.03 umol/kg, sc; format: functional; outline: as §1
[21] = Half life in rat at 1 mg/kg, po; format: ADME, organism-based; design: dose 1 mg/kg, route oral; conditions: in vivo; outline: as §2
[22] = Half life in dog at 1 mg/kg, po; format: ADME, organism-based, Canis lupus familiaris; design: dose 1 mg/kg, route oral; conditions: in vivo; outline: as §2
Mus musculus [23] = assay: Lowering of hypoactivity in mouse at 10 umol/kg by Irvin test; format: functional, organism-based
Mus musculus [24] = assay: Lowering of ptosis in mouse at 10 umol/kg by Irvin test; format: functional, organism-based
Rattus norvegicus [25] = assay: Activity against penile erection in Wistar rat at 1.0 umol/kg, sc; format: functional; outline: as §1
Rattus norvegicus [26] = assay: Inhibition of (E)-1-(4-chlorophenyl)-3-(4-pyridin-2-ylpiperazin-1-yl)propan-1-one O-methyloxime-induced erectogenic effect in Wistar rat at 3 umol/kg, ip; format: functional, organism-based

T1 sequence (P14416 whole entry): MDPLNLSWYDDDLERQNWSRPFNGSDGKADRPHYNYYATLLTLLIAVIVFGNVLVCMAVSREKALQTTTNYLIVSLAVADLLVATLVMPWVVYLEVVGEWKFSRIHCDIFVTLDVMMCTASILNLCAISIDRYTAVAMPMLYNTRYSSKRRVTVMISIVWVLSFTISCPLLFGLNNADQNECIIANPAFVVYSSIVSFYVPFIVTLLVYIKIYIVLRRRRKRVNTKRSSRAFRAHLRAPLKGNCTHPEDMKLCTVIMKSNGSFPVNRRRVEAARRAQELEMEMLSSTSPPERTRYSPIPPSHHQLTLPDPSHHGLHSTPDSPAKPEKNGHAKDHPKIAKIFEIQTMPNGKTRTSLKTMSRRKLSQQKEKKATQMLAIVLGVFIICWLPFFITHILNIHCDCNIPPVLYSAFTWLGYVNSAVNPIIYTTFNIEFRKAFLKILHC

Compound	pEC50 (D(2) dopamine receptor [1])	pKi (D(2) dopamine receptor [2])	pIC50 (D(2) dopamine receptor [3])	pEC50 (D(4) dopamine receptor [4])	pKi (D(4) dopamine receptor [5])	Activity (Rattus norvegicus [6])	bioavailability [8]	bioavailability [9]	Vbeta (Canis familiaris [13])	Vbeta (Rattus norvegicus [14])	other results
CO/N=C(\CCN1CCN(c2ccccn2)CC1)c1cc(F)cc(F)c1	< 5.00	6.88	< 5.00	7.43	6.96	68%	–	–	–	–	–
CO/N=C(\CCN1CCN(c2ccccn2)CC1)c1ccccc1	< 5.00	6.76	< 5.00	7.49	7.64	77%	–	–	–	–	–
O=c1[nH]c2ccccc2n1CCCN1CCC(n2c(=O)[nH]c3cc(Cl)ccc32)CC1	–	–	–	–	–	–	–	–	–	–	Activity (Rattus norvegicus [7]): inactive
O/N=C(\CCN1CCN(c2ccccn2)CC1)c1ccccc1	< 5.00	6.59	< 5.00	8.36	7.60	–	0%	0%	1.8 L/kg	1 L/kg	bioavailability [10]: 68.1%; half-life [11]: 0.8 h; Activity (Rattus norvegicus [12]): 60%
CO/N=C(/CCCN1CCN(c2ccccn2)CC1)c1ccc(F)cc1	6.44	–	< 5.00	7.47	–	–	–	–	–	–	Efficacy [15]: 65%
O=C(CCCN1CCC(O)(c2ccc(Cl)cc2)CC1)c1ccc(F)cc1	–	–	–	–	–	–	–	–	–	–	Activity (Rattus norvegicus [16]): Active
CO/N=C(\CCN1CCN(c2ccccn2)CC1)c1ccc(Cl)cc1	< 5.00	7.20	< 5.00	7.42	7.42	–	39.8%	16.3%	4.8 L/kg	4.3 L/kg	Activity (Mustela putorius furo): inactive; Activity (Canis familiaris [17]): 14.7%; Activity (Mus musculus [18]): Active; Activity (Mus musculus [19]): Active; bioavailability [10]: 94.8%; half-life [11]: 1.9 h; Activity (Rattus norvegicus [20]): 85%; half-life [21]: 2.3 h; half-life [22]: 6.2 h; Activity (Mus musculus [23]): Active; Activity (Mus musculus [24]): Active
CO/N=C(\CCN1CCN(c2ccccn2)CC1)c1ccc(F)c(Cl)c1	< 5.00	6.77	< 5.00	6.83	7.15	–	42.9%	18.6%	3.8 L/kg	8.2 L/kg	Activity (Rattus norvegicus [25]): 85%; half-life [22]: 6.1 h
CN1CCN(C2=Nc3cc(Cl)ccc3Nc3ccccc32)CC1	–	–	–	–	–	–	–	–	–	–	Activity (Rattus norvegicus [26]): Active
CO/N=C(\CCN1CCN(c2ccccn2)CC1)c1ccc(C)c(C)c1	< 5.00	6.86	< 5.00	6.97	7.56	68%	–	–	–	–	–
